Test results published in article PMC4110911 (Bioorganic & medicinal chemistry letters, 2014).

Columns and labels:
PKC = experiment: PepTag non-radioactive PKC assay; assay type: biochemical; details: read-out: IC50 value, PKC; mean ± standard deviation, triplicate
[1] = Distribution of compound in tissues and plasma after chronic oral administration; assay type: in vivo; details: CD1 mice, oral gavage 5 mg/Kg daily for 75 days, n = 4
In short: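 CD1 mice: four treated, two untreated. Test compound was given by oral gavage at 5 mg/Kg once daily for 75 days. Brain, pancreas, liver, kidney, lung and plasma were then assayed for the compound by a previously reported procedure. Levels are in µM as mean ± standard deviation; ND = not detectable.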

[2] = test system: liver transaminases, aspartate aminotransferase (AST) and alanine transaminase (ALT); experiment: Plasma liver transaminase; assay type: in vivo; details: mice, 5 mg/kg daily by oral gavage for 75 days, vs control mice

Row | IC50 (PKC) [µM] | Concentration of 3, Kidney [1] [µM] | Concentration of 3, Liver [1] [µM] | Concentration of 3, Pancreases [1] [µM] | Concentration of 3, Plasma [1] [µM] | SMILES | ALT enzyme activity in plasma [2] | AST enzyme activity in plasma [2]
2 | 240 ± 21.2 | 16.1 ± 2.1 | 7.1 ± 0.6 | 26.5 ± 6.6 | 4.5 ± 0.3 | COc1cc(NCc2ccc(O)cc2)c2nccc(C)c2c1Oc1cccc(C(F)(F)F)c1 [Compound 3] | No significant difference | No significant difference
3 | 400 ± 13.7 | – | – | – | – | COc1cc(NCc2cccc3cccnc23)c2nccc(C)c2c1Oc1cccc(C(F)(F)F)c1 [Compound 7] | – | –

Row | SMILES | IC50 (PKC) [µM] | Concentration of 3, Kidney [1] [µM] | Concentration of 3, Liver [1] [µM] | Concentration of 3, Pancreases [1] [µM] | Concentration of 3, Plasma [1] [µM] | ALT enzyme activity in plasma [2] | AST enzyme activity in plasma [2]
4 | CN[C@@H]1C[C@H]2O[C@@](C)([C@@H]1OC)n1c3ccccc3c3c4c(c5c6ccccc6n2c5c31)C(=O)NC4 [Staurosporine, reference compound] | […] | – | – | – | – | – | –
